HTRA1 inhibitor: inhibitors of human serine peptidase HTRA1; Q92743; recombinant HTRA1, FP-rhodamine activity-based probe, fluorescence polarization; inhibition, % at 5.96 µM; 340,000 tested, 0.5% active; in the data active = inhibition above about 36%;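 also: 0% = enzyme with DMSO and 100% = wells lacking enzyme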
PRMT1 FP inh: inhibitors of human PRMT1 | Q99873 | recombinant PRMT1, activity-based probe fluorescence polarization | inhibition, % at 2.79 µM | 370,000 tested, 1.3% active | AID 652257;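 active = inhibition above about 21% made by adding two undisclosed values, limit read from the data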
TCR CD3 inh: inhibitors of human TCR-CD3 interaction | AID 651800 | TAMRA-labeled TCR probe fluorescence, biochemical | 360,000 tested, 0.37% active | inhibition, % at 9.4 µM; in the data active = inhibition above about 19%;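 also: recombinant mutant TCR 2C K166C tagged with TAMRA read by polarization; 0% = receptor in buffer alone and 100% = receptor with positive control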
ABHD4 inh: ABHD4 (mouse) inhibition, primary FP screen | Q8VD66 | purified mABHD4, FP-Rh probe fluorescence polarization | inhibition, % at 8.92 µM | 370,000 tested, 0.54% active | AID 720543;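 active = inhibition exceeding the mean over every tested compound plus 3 SD, cut at about 30% in these data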;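 also: 0% = plate median of compound wells and 100% = S159A mutant with DMSO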
Target sequence (Q8VD66 whole entry, looked up): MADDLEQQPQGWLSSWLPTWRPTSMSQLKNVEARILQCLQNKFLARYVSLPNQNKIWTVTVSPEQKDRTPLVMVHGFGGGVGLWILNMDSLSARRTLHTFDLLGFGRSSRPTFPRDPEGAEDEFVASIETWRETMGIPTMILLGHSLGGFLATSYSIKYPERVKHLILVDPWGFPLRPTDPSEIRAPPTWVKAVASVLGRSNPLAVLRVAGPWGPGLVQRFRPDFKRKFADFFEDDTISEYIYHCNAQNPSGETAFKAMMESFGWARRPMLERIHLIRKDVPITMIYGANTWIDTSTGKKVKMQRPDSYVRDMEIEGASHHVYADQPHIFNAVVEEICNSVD
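Assay system: wild-type mouse ABHD4 protein; compound: single nominal dose of 8.92 µM, 0.89% DMSO final; schedule: 45 min + 60 min at 25 °C; measured by: FP readout, ex 525 nm / em 598 nm; evaluation: % inhibition of FP-Rh probe binding versus controls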
SIAE primary: human SIAE inhibition, primary screen | inhibition, % at 9.66 µM | SIAE FP-Rh probe binding, fluorescence polarization | 370,000 tested, 0.69% active;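 active = inhibition above a cutoff: mean of compounds within the control limits plus 3 SD of those, cut at about 17% in these data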;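 also: 0% = plate median of compound wells and 100% = probe without SIAE protein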
PRMT1 inh conf: PRMT1 (human) inhibition, FP confirmation; shares compounds with PRMT1 FP inh; recombinant His-PRMT1, activity-based probe fluorescence polarization; inhibition, % at 2.79 µM; 3,300 tested, 42% active;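 active = mean inhibition across replicates above the hit cutoff derived for the earlier primary screen, cut at about 22% in these data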
An asterisk follows results filed as active; x = not tested or not shown. An excerpt weighted towards active compounds, which were near 2.7% of everything screened.

SMILES	HTRA1 inhibitor	PRMT1 FP inh	TCR CD3 inh	ABHD4 inh	SIAE primary	PRMT1 inh conf
CC1=NN(c2ccccc2)C(=O)C1=Cc1ccccc1	1	0	2	3	5	x
CCOC(=O)N1CCN(CCC(=O)c2ccc(Cl)cc2)CC1	7	1	7	0	-1	x
F[B-](F)(F)c1cncnc1	x	-4	8	4	-2	x
CCCCc1nnc(NC(=O)c2oc3ccccc3c2C)s1	-1	3	-1	4	2	x
COC(=O)[C@]12CCCCC=C1N(CCc1ccc(OC)c(OC)c1)C(=O)[C@H](CC(=O)N1CCC(c3ccccc3)CC1)C2	x	0	5	-11	1	x
O=C(O)CSc1ncnc2nc[nH]c12	6	-2	3	-4	4	x
COC(=O)/C=C1\OC(C)c2ccccc21 (stereo not given)	x	-3	3	0	-4	x
CCOC(=O)C1=CCC(c2ccc(C#N)cc2)N(S(=O)(=O)c2ccc(C)cc2)C1 (stereo not given)	x	-2	2	-8	5	x
O=C(CCN1C(=O)C2C3C=CC(C4CC34)C2C1=O)Nc1ccc(Cl)cc1O (stereo not given)	2	0	11	-1	-5	x
Clc1ccc(-n2c(SCc3cccc4ccccc34)nnc2-c2ccco2)cc1	x	-2	x	-12	0	x
COc1cccc(-c2cccc(NC(=O)C3CCN(Cc4nccs4)CC3)c2)c1	2	-11	3	3	-1	x
O=C(NC1CC1)c1cc(=S)[nH]c2ccccc12	4	39*	0	7	6	19
CCCC[C@H]1C2CC(OC(=O)Nc3cccc(Cl)c3)C(C2)[C@H]2CCCCN21 (stereo not given in full)	x	-1	x	2	-4	x
O=C(OCCN1C(=O)c2cccc3c(N4CCOCC4)ccc(c23)C1=O)c1ccccc1Cl	-40	78*	4	-11	-1	65*
COc1ccc(-c2csc(NC(=O)CCN3C(=O)C4CC=CCC4C3=O)n2)cc1OC (stereo not given)	-7	4	-1	-9	-3	x
C=CCN1[C@@H](CC(C)C)COc2cccc(F)c2S1(=O)=O	x	3	x	-1	6	x
CCCCNC(=S)N(CCO)Cc1cc2cc3c(cc2[nH]c1=O)OCCO3	2	44*	-2	-4	-3	-4
CC1=C(C(=O)Nc2ccccc2)C(c2ccc(Cl)cc2)n2c(s/c(=C/c3cccc(OCC(=O)O)c3)c2=O)=N1 (stereo not given)	-45	26*	8	-38	-35	5
CC(=NNC(=S)N1CCCCCC1)c1cccc2cccnc12	8	26*	2	5	3	9
CC(=NN1CCN(c2ccccn2)CC1)c1ccccc1O	x	2	x	-1	5	x
COCCN(C(=O)CSc1nnc(-c2cccc(F)c2)n1N)c1c(N)n(Cc2ccccc2)c(=O)[nH]c1=O	0	-3	6	0	-2	x
Cc1cccc(N2CCN(C(=O)c3ccc4ncsc4c3)CC2)c1C	-5	38*	-5	-3	0	1
CCOC(=O)C1CCCN(C(=O)c2cccc(Cl)c2)CC1 (stereo not given)	x	3	-9	6	6	x
NC(=O)C1CCN(C(=S)c2ccc(-c3ccc(Br)cc3)o2)CC1	x	46*	-4	4	-1	60*
Cc1sc2ccccc2[n+]1CCC(C)S(=O)(=O)[O-] (stereo not given)	7	36*	2	6	-2	34*
SMILES	HTRA1 inhibitor	PRMT1 FP inh	TCR CD3 inh	ABHD4 inh	SIAE primary	PRMT1 inh conf
Nc1cc2ccccc2cc1NS(=O)(=O)N1CCCCC1	x	4	1	11	8	x
COc1cccc(C(=O)NC2C(=O)N3C(C(=O)O)=C(COC(C)=O)CSC23)c1 (stereo not given)	3	29*	3	12	5	34*
Cc1n[nH]c(C)c1N1C(=O)c2cccc3c(N4CCCCCC4)ccc(c23)C1=O	5	100*	16	14	2	88*
CCCC(=O)OCCNc1cc(Sc2nccn2C)c2nonc2c1[N+](=O)[O-]	-1	72*	8	0	4	40*
CCn1c2ccccc2c2cc(/C=N/n3c(C)nnc3C)ccc21	-18	2	-1	-6	0	x
COc1ccc2nc3cccc(OC)c3nc2c1	4	8	-10	5	-9	x
O=C(Nc1cccc(C(=O)O)c1)/C(=C\c1ccco1)NC(=O)c1ccccc1Cl	-4	30*	-2	22	-2	5
CC1(C)Oc2ccc(C(=O)NNC(=O)Nc3ccccc3)cc2NC1=O	0	2	-10	0	1	x
Cc1nnc(Sc2cc(NCCO)c([N+](=O)[O-])c3nonc23)s1	-6	85*	7	5	-2	89*
CCOC(=O)C1=C(C)Nc2ccccc2S1	1	31*	-3	8	2	17
COc1ccc(-c2cc(-c3ccco3)[nH]c(=O)c2C#N)cc1OC	9	27*	5	24	0	27*
CCCCNc1c(-c2ccc(OC)c(SC(C)CC)c2)nc2cnccn12 (stereo not given)	-8	-1	8	1	-3	x
S=C(Nc1ccc(Br)cc1)OCCN1CCCC12CCC(c1ccccc1)CC2 (stereo not given)	x	52*	x	3	-1	56*
O=C(NN1C(=O)/C(=C/c2cccs2)SC1=S)c1cccnc1	x	27*	2	8	4	-1
Oc1ccc(Nc2ccccc2F)c2cccnc12	x	42*	x	23	12	1
CC(=O)c1sc(NC(=O)CCNC(=O)c2ccco2)nc1-c1ccccc1	2	3	-2	-5	0	x
CCOc1ccc2nc(SC3CC(=O)N(c4cccc(OC)c4)C3=O)sc2c1 (stereo not given)	-16	38*	-5	-7	-2	26*
COc1cccc(/C=C2/C(=O)NN(c3ccccc3)C2=O)c1	7	7	-4	4	2	x
CCN(CC)C(=O)CSc1ncnc2c1nnn2-c1ccc(OC)cc1	-3	x	x	x	x	x
COC(=O)[C@@]1(C)[C@H]2C(=O)N(C)C(=O)[C@H]2[C@H]2CN=C(SCC(=O)c3ccccc3)N21	10	76*	-2	3	-2	80*
O=C(C(=O)N1CCC(CNS(=O)(=O)c2cccc(C(F)(F)F)c2)CC1)c1cc2ccccc2o1	x	0	-1	-4	-7	x
O=C(CC1(CC(=O)N2CCOCC2)CCCC1)Nc1ccc(F)cc1	3	-1	0	-2	6	x
Cc1ccc(C2NCCS2)cc1 (stereo not given)	1	32*	-9	-9	1	8
CN(C)c1ccc(/C=[N+](\[O-])C2SC(=S)N(C)C2(C)C)cc1 (stereo not given)	-1	-2	-2	1	2	x
O=C(N[C@@H](Cc1cccnc1)C(=O)N1CCC[C@H]1C(=O)NCCc1ccccc1Cl)c1ccc(Cl)c(Cl)c1	x	-1	-3	-5	-6	x
